Key:
Type in all cases: functional
Rattus norvegicus [1] = test: Rise in the blood glucose level after 30 min following 300 mg/kg oral dose in fasted nondiabetic rats
Summary of the method: (§1)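 Rats fasted 18 h, dosed orally (0.5% w/v methylcellulose suspension or aqueous solution; controls got the same vehicle) 60 min before an oral glucose load of 1.0 g/kg. Tail-vein blood was taken just before (0 min) and 30 min after glucose. Whole blood was deproteinized with Ba(OH)2/ZnSO4 and glucose read by glucose oxidase. Values are mean ± SEM, n rats per group.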

Rattus norvegicus [2] = test: Percent inhibition of glucose rise, following 50 mg/kg oral dose in fasted nondiabetic rats
Summary of the method: (§2)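 Rats fasted 18 h were dosed orally around 9 a.m. with drug or vehicle (0.5% w/v methylcellulose suspension or aqueous solution), dosed on salt-free basis by mean group body weight, 60 min before oral glucose 1.0 g/kg. Tail-vein blood at 0 and 30 min, glucose oxidase on deproteinized whole blood. Rise corrected for no-glucose vehicle rats; %inhibition = 100(ΔGV−ΔGD)/ΔGV; mean ± SEM.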

Rattus norvegicus [3] = test: Rise in the blood glucose level after 30 min following 10 mg/kg oral dose in fasted nondiabetic rats; summary of the method: as §1
Rattus norvegicus [4] = test: Rise in the blood glucose level after 30 min following 50 mg/kg oral dose in fasted nondiabetic rats; summary of the method: as §1
Rattus norvegicus [5] = test: Rise in the blood glucose level after 0 min following 150 mg/kg oral dose in fasted nondiabetic rats; summary of the method: as §1
Rattus norvegicus [6] = test: Rise in the blood glucose level at 300 mg/kg oral dose in fasted nondiabetic rats
Summary of the method: (§3)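 Fasted rats (18 h) were given oral drug or vehicle 60 min before 1.0 g/kg oral glucose, with glucose-oxidase readings on tail blood at 0 and 30 min. The change from 0 min was corrected by subtracting the change in vehicle rats given no glucose. Groups were compared with vehicle by ANOVA/Dunnett (p ≤ 0.05). % inhibition = 100(ΔGV − ΔGD)/ΔGV.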

Rattus norvegicus [7] = test: Rise in the blood glucose level after 0 min following 10 mg/kg oral dose in fasted nondiabetic rats; summary of the method: as §1
Rattus norvegicus [8] = test: Percent inhibition of glucose rise, following 150 mg/kg oral dose in fasted nondiabetic rats; summary of the method: as §2
Rattus norvegicus [9] = test: Percent inhibition of glucose rise, following 10 mg/kg oral dose in fasted nondiabetic rats; summary of the method: as §2
Rattus norvegicus [10] = test: Rise in the blood glucose level after 0 min following 50 mg/kg oral dose in fasted nondiabetic rats; summary of the method: as §1
Rattus norvegicus [11] = test: Rise in the blood glucose level at 50 mg/kg oral dose in fasted nondiabetic rats; summary of the method: as §3
Rattus norvegicus [12] = test: Rise in the blood glucose level after 30 min following 150 mg/kg oral dose in fasted nondiabetic rats; summary of the method: as §1
Rattus norvegicus [13] = test: Rise in the blood glucose level at 150 mg/kg oral dose in fasted nondiabetic rats; summary of the method: as §3
Rattus norvegicus [14] = test: Percent inhibition of glucose rise, following 300 mg/kg oral dose in fasted nondiabetic rats; summary of the method: as §2
Rattus norvegicus [15] = test: Rise in the blood glucose level at 100 mg/kg oral dose in fasted nondiabetic rats; summary of the method: as §3
Rattus norvegicus [16] = test: Rise in the blood glucose level at 10 mg/kg oral dose in fasted nondiabetic rats; summary of the method: as §3
Rattus norvegicus [17] = test: Rise in the blood glucose level after 0 min following 100 mg/kg oral dose in fasted nondiabetic rats; summary of the method: as §1
Rattus norvegicus [18] = test: Rise in the blood glucose level after 30 min following 100 mg/kg oral dose in fasted nondiabetic rats; summary of the method: as §1
Rattus norvegicus [19] = test: Percent inhibition of glucose rise, following 100 mg/kg oral dose in fasted nondiabetic rats; summary of the method: as §2
Rattus norvegicus [20] = test: Rise in the blood glucose level after 0 min following 300 mg/kg oral dose in fasted nondiabetic rats; summary of the method: as §1
Rattus norvegicus [21] = test: Rise in the glucose level 100 mg/kg oral dose in fasted nondiabetic rats; summary of the method: as §3
Rattus norvegicus [22] = test: Rise in the blood glucose level after 30 min following 200 mg/kg oral dose in fasted nondiabetic rats; summary of the method: as §1
Rattus norvegicus [23] = test: Rise in the blood glucose level at 200 mg/kg oral dose in fasted nondiabetic rats; summary of the method: as §3
Rattus norvegicus [24] = test: Rise in the blood glucose level after 0 min following 200 mg/kg oral dose in fasted nondiabetic rats; summary of the method: as §1
Rattus norvegicus [25] = test: Percent inhibition of glucose rise, following 200 mg/kg oral dose in fasted nondiabetic rats; summary of the method: as §2

Row | SMILES | Glucose rise (Rattus norvegicus [17]) | Glucose rise (Rattus norvegicus [18]) | inhibition in vivo at 100 mg/kg (Rattus norvegicus [19]) | Glucose rise (Rattus norvegicus [21]) | further results
1 | N=C(N)NC(=N)NCCc1ccccc1 [PHENFORMIN] | 70 mg/dL | 101 mg/dL | 64% | – | Glucose rise (Rattus norvegicus [1]): 21 mg/dL; inhibition in vivo at 50 mg/kg (Rattus norvegicus [2]): 57%; Glucose rise (Rattus norvegicus [3]): 129 mg/dL; Glucose rise (Rattus norvegicus [4]): 98 mg/dL; Glucose rise (Rattus norvegicus [5]): 58 mg/dL; Glucose rise (Rattus norvegicus [6]): 21 mg/dL; Glucose rise (Rattus norvegicus [7]): 61 mg/dL; inhibition in vivo at 150 mg/kg (Rattus norvegicus [8]): 71%; inhibition in vivo at 10 mg/kg (Rattus norvegicus [9]): 0%; Glucose rise (Rattus norvegicus [10]): 63 mg/dL; Glucose rise (Rattus norvegicus [11]): 35 mg/dL; Glucose rise (Rattus norvegicus [12]): 84 mg/dL; Glucose rise (Rattus norvegicus [13]): 26 mg/dL; inhibition in vivo at 300 mg/kg (Rattus norvegicus [14]): 81%; Glucose rise (Rattus norvegicus [15]): 31 mg/dL; Glucose rise (Rattus norvegicus [16]): 68 mg/dL; Glucose rise (Rattus norvegicus [20]): 70 mg/dL
2 | COC1OC(C/N=C(/N)N=C(N)N)[C@@H](OCc2ccccc2)C(OCc2ccccc2)[C@H]1OCc1ccccc1 (some centres undefined) | 82 mg/dL | 123 mg/dL | 47% | 41 mg/dL | –
3 | N=C(N)/N=C(\NCCc1ccccc1)NC1OC(CO)[C@@H](O)C(O)[C@H]1O (some centres undefined) | 74 mg/dL | 137 mg/dL | 9% | 63 mg/dL | –
4 | N=C(N)/N=C(\N)NCCC1OC(CO)[C@@H](O)C1O (some centres undefined) | 74 mg/dL | 127 mg/dL | 26% | 53 mg/dL | –
5 | CO[C@H]1OC(CNC(=N)NC(=N)N)[C@@H](O)C(O)[C@H]1O (some centres undefined) | 72 mg/dL | 133 mg/dL | 12% | 61 mg/dL | –
6 | N=C(N)/N=C(\S)NC1OC(CO)[C@@H](O)C(O)[C@H]1O (some centres undefined) | 76 mg/dL | 139 mg/dL | 9% | 63 mg/dL | –
7 | CC1(C)O[C@H]2OC3C(OC(C)(C)O[C@@H]3C/N=C(\N)N=C(N)N)[C@H]2O1 (some centres undefined) | 78 mg/dL | 118 mg/dL | 48% | – | Glucose rise (Rattus norvegicus [22]): 121 mg/dL; Glucose rise (Rattus norvegicus [23]): 43 mg/dL; Glucose rise (Rattus norvegicus [15]): 40 mg/dL; Glucose rise (Rattus norvegicus [24]): 78 mg/dL; inhibition in vivo at 200 mg/kg (Rattus norvegicus [25]): 45%
8 | CC1(C)OC2C(C/N=C(\N)N=C(N)N)O[C@@H]3OC(C)(C)O[C@@H]3C2O1 (some centres undefined) | 67 mg/dL | 141 mg/dL | -12% | 74 mg/dL | –
9 | N=C(N)/N=C(\N)NCC1OC(O)[C@H](O)C(O)C1O (some centres undefined) | 68 mg/dL | 145 mg/dL | -14% | 77 mg/dL | –
10 | CC1(C)O[C@@H]2CO[C@@]3(C/N=C(/N)N=C(N)N)OC(C)(C)OC3[C@@H]2O1 (some centres undefined) | 67 mg/dL | 152 mg/dL | -29% | 85 mg/dL | –
11 | CN(C)C(=N)NC(=N)N [METFORMIN] | 68 mg/dL | 113 mg/dL | 41% | 45 mg/dL | –

From ChEMBL document CHEMBL1124586, “Carbohydrate biguanides as potential hypoglycemic agents” (1989)
